Data from article PMC10829792 (Cell Reports Medicine, 2024).

Tests used:
[1] = tested on: U2932 xenograft mice; assay: Tumor growth and survival study in U2932 xenograft mice; assay type: in vivo, mouse; settings: romidepsin 1 mg/kg i.p. on days 0 and 6, n = 8
In short: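 Mice bearing U2932 tumours of 100–150 mm³ were randomised. Romidepsin 1 mg/kg i.p. on days 0 and 6, and test compound 5 mg/kg on days 1, 4, 7 and 10, alone or combined. Vehicle group included.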

[2] = tested on: DLBCL patient-derived xenograft (PDX) mice; assay: Tumor growth in DLBCL PDX mice; assay type: in vivo, mouse; settings: γPNA2-NLS 5 mg/kg, romidepsin 1 mg/kg i.p., n = 5 per group
In short: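 DLBCL PDX fragments were serially implanted, reharvested at ~1500 mm³, and grouped at 100–150 mm³. Dosing followed the U2932 xenograft regimen: romidepsin 1 mg/kg i.p. days 0 and 6; test compound 5 mg/kg days 1, 4, 7 and 10. Body weight and tumour volume were recorded daily. Endpoint was tumour volume 1800–2000 mm³.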

[3] = tested on: U2932 cells; assay: Cell viability, trypan blue assay; assay type: cell-based, human; settings: U2932 cells treated with only romidepsin (10 nM) or γPNA2-NLS (8 μM)
[4] = tested on: DLBCL PDX tumors; assay: Histology and immunohistochemistry; assay type: in vivo, mouse; settings: romidepsin study, n = 2 mice per group, n > 4 images
In short: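 DLBCL PDX mice grouped at tumour volume 100–150 mm³. Romidepsin 1 mg/kg i.p. on days 0 and 6; test compound 5 mg/kg on days 1, 4, 7 and 10. Mice euthanized at 1800–2000 mm³.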

[5] = tested on: Raji cells; assay: Cell viability, trypan blue assay; assay type: cell-based, human; settings: romidepsin with or without γPNA2-NLS, mean, n = 3
[6] = tested on: γH2AX in HeLa cells; assay: γH2AX foci assay, immunofluorescence; assay type: cell-based, human; settings: 24 h, γPNA2-NLS 8 μM, bleomycin 50 and 150 μM
In short: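 HeLa cells were seeded at 100,000/well and exposed for 24 h to test compound (8 μM) or bleomycin (50 and 150 μM). Nuclei were stained with NucBlue (25 min, 37°C). Cells were fixed in 4% PFA (10 min, RT), permeabilised with 0.1% Triton X in PBS, and stained with PE-conjugated anti-γH2AX (2 h, 37°C). Read-out was fluorescence microscopy.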

Row | Molecule | reduction of tumor growth [1] | lower tumor volumes / decrease on day 35 [2] | viability, day 4, single treatments [3] | caspase-3 activation, fold increase [4] | reduction in viability, day 4 [5] | γH2AX immunofluorescence staining [6]
1 | C/C=C1\NC(=O)[C@H]2CSSCC/C=C/[C@H](CC(=O)N[C@H](C(C)C)C(=O)N2)OC(=O)[C@H](C(C)C)NC1=O [romidepsin] | 2 fold | 1.3 fold | 50 % viability | ~5 fold | 58% | –
2 | bleomycin | – | – | – | – | – | increased γH2AX-positive nuclei
